Active and inactive are the calls of the source. The calls are words filed in the database; no cut-off is given here.
How the values were obtained:
Calf thymus DNA [1] = experiment: Binding affinity to calf thymus DNA assessed as melting temperature at compound over DNA molar ratio of 0.3 at pH 7 by thermal denaturation assay; format: nucleic-acid assay; settings: Bos taurus
Procedure, shortened: (§1)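 Thermal melting of ds-polynucleotide (ct-DNA or poly A-poly U) alone and with compound at the given r, Na-cacodylate pH 7.0, I = 0.05 mol dm^-3. Absorbance at 260 nm was followed versus temperature, with compound absorbance subtracted and the curve normalized. Tm was taken from the first-derivative maximum or by tangent. ΔTm = Tm(complex) − Tm(free nucleic acid).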

Nucleic Acid [2] = experiment: Binding affinity to polu A-poly U assessed as melting temperature at compound over DNA molar ratio of 0.3 at pH 7 by thermal denaturation assay; format: nucleic-acid assay; procedure, shortened: as §1
MCF7 = experiment: Cytotoxicity against human MCF7 cells after 72 hrs by MTT assay; format: functional; settings: MCF7, 72 h
Procedure, shortened: (§2)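 Cells were seeded at 2 × 10^4 cells/mL and attached overnight at 37 °C, 5% CO2. They were then exposed for 72 h to compounds from aqueous stocks (working solutions 10^-3–10^-6 mol dm^-3). MTT was added for 4 h at 37 °C, formazan dissolved in DMSO, and absorbance read at 570 nm. GI50 is the mean ± SD of three independent experiments run in triplicate.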

NCI-H358 = experiment: Cytotoxicity against human NCI-H358 cells after 72 hrs by MTT assay; format: functional; settings: NCI-H358, 72 h; procedure, shortened: as §2
Caco-2 = experiment: Cytotoxicity against human Caco2 cells after 72 hrs by MTT assay; format: functional; settings: Caco-2, 72 h; procedure, shortened: as §2
HEp-2 = experiment: Cytotoxicity against human Hep2 cells after 72 hrs by MTT assay; format: functional; settings: HEp-2, 72 h; procedure, shortened: as §2
HeLa = experiment: Cytotoxicity against human HeLa cells after 72 hrs by MTT assay; format: functional; procedure, shortened: as §2
AGS = experiment: Cytotoxicity against human AGS cells after 72 hrs by MTT assay; format: functional; procedure, shortened: as §2
MIA PaCa-2 = experiment: Cytotoxicity against human MIAPaCa2 cells after 72 hrs by MTT assay; format: functional; settings: MIA PaCa-2, 72 h; procedure, shortened: as §2
[3] = Cytotoxicity against MDCK cells after 72 hrs by MTT assay; format: cell-based, Canis lupus familiaris; settings: dog; procedure, shortened: as §2
Calf thymus DNA [4] = experiment: Binding affinity to calf thymus DNA assessed as DNA CD band at compound over DNA molar ratio of > 0.3 by circular dichroism titration; format: nucleic-acid assay; settings: Bos taurus
Procedure, shortened: (§3)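 CD titration of polynucleotide (2.0 × 10^-5 mol dm^-3, as phosphate) with added compound over a range of r = [compound]/[polynucleotide]. Na-cacodylate buffer, pH 7.0, I = 0.05 mol dm^-3, 1 cm quartz cuvette. ct-DNA was sonicated and filtered before use. Changes in the polynucleotide CD band and induced CD bands were followed.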

Calf thymus DNA [5] = experiment: Binding affinity to calf thymus DNA minor groove assessed as DNA CD band at compound over DNA molar ratio of < 0.2 by circular dichroism titration; format: nucleic-acid assay; settings: Bos taurus; procedure, shortened: as §3
Nucleic Acid [6] = experiment: Binding affinity to ds-RNA assessed as RNA CD band at compound over RNA molar ratio of < 0.2 by circular dichroism titration; format: nucleic-acid assay; procedure, shortened: as §3
Calf thymus DNA [7] = experiment: Binding affinity to calf thymus DNA assessed as melting temperature at compound over DNA molar ratio of 0.1 at pH 7 by thermal denaturation assay; format: nucleic-acid assay; settings: Bos taurus; procedure, shortened: as §1
Calf thymus DNA [8] = experiment: Binding affinity to calf thymus DNA assessed as melting temperature at compound over DNA molar ratio of 0.2 at pH 7 by thermal denaturation assay; format: nucleic-acid assay; settings: Bos taurus; procedure, shortened: as §1
Calf thymus DNA [9] = experiment: Binding affinity to calf thymus DNA assessed as hyperchromic effect at compound over DNA molar ratio of 0.5 by UV-Vis spectra; format: nucleic-acid assay; settings: Bos taurus; in the assay text read “hypochromic effect” for “hyperchromic effect”
Procedure, shortened: (§4)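 UV-Vis titration of compound (c = 1.97 × 10^-5 mol dm^-3 in the shown example) with ct-DNA. Na-cacodylate buffer, pH 7.0, I = 0.05 mol dm^-3, 1 cm quartz cuvette. Absorbance at the maximum was tracked against c(ct-DNA). Ks and n were obtained by non-linear least-squares Scatchard fitting.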

Calf thymus DNA [10] = experiment: Binding affinity to calf thymus DNA assessed as batochromic effect at compound over DNA molar ratio of 0.2 by UV-Vis spectra; format: nucleic-acid assay; settings: Bos taurus; procedure, shortened: as §4
Calf thymus DNA [11] = experiment: Binding affinity to calf thymus DNA assessed as batochromic effect at compound over DNA molar ratio of 0.2 by fluorimetric titration; format: nucleic-acid assay; settings: Bos taurus
Procedure, shortened: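 Fluorimetric titration of compound (about 1.0 × 10^-6 mol dm^-3) with ct-DNA. Excitation above 360 nm to avoid inner-filter effects. Na-cacodylate buffer, pH 7.0, I = 0.05 mol dm^-3. Emission at the maximum was plotted against c(ct-DNA). Ks and n were obtained by non-linear Scatchard fitting.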

Nucleic Acid [12] = experiment: Binding affinity to ds-RNA assessed as RNA CD band at compound over RNA molar ratio of > 0.2 by circular dichroism titration; format: nucleic-acid assay; procedure, shortened: as §3
Calf thymus DNA [13] = experiment: Binding affinity to calf thymus DNA assessed as hyperchromic effect at compound over DNA molar ratio of 0.4 by UV-Vis spectra; format: nucleic-acid assay; settings: Bos taurus; in the assay text read “hypochromic effect” for “hyperchromic effect”; procedure, shortened: as §4

Row | ΔTm (Calf thymus DNA [1]) | ΔTm (Nucleic Acid [2]) | Activity (Calf thymus DNA [4]) | Activity (Calf thymus DNA [5]) | Activity (Nucleic Acid [6]) | ΔTm (Calf thymus DNA [7]) | ΔTm (Calf thymus DNA [8]) | Activity (Calf thymus DNA [9]) | Activity (Calf thymus DNA [10]) | Activity (Calf thymus DNA [11]) | Activity (Nucleic Acid [12]) | Activity (Calf thymus DNA [13]) | Structure (SMILES) | GI50 (MCF7) | GI50 (NCI-H358) | GI50 (Caco-2) | GI50 (HEp-2) | GI50 (HeLa) | GI50 (AGS) | GI50 (MIA PaCa-2) | GI50 at 72 h [3]
1 | 0 °C | 0 °C | – | – | – | – | – | – | – | – | – | – | N=C(Nc1ccccc1)c1sc(C(=N)Nc2ccccc2)c2c1OCCO2 | 129 µM | 112 µM | 134 µM | 100 µM | 138 µM | 114 µM | 128 µM | 79.5 µM
2 | > 16 °C | 12.6 °C | Active | Active | inactive | 12.2 °C | > 16 °C | Active | Active | Active | – | – | N=C(N)c1ccc(-c2sc(-c3ccc(C(=N)N)cc3)c3c2OCCO3)cc1 | 25 µM | 33 µM | 13 µM | 9.3 µM | 32.3 µM | 116 µM | 9.3 µM | 7.1 µM
3 | 12.3 °C | 5.8 °C | Active | Active | inactive | 8.4 °C | 11.1 °C | – | Active | Active | Active | Active | CC(C)NC(=N)c1ccc(-c2sc(-c3ccc(C(=N)NC(C)C)cc3)c3c2OCCO3)cc1 | 67.5 µM | 113 µM | 76.5 µM | 9 µM | 72.3 µM | 72.3 µM | 13 µM | 65.3 µM
